Here are results for four compounds from ChEMBL document CHEMBL1151190, “Acetylated flavonoid glycosides potentiating NGF action from Scoparia dulcis” (2004).

Active and inactive are the calls of the source. No cut-off for these calls is given here.

The test system of assay [1] is PC-12. As to the kind of experiment: Increase of nerve growth factor-stimulated neurite growth in rat PC12D cells at 10 to 100 umol after 48 hrs. The format is functional, cell-based. The essentials: (§1)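 PC12D cells detached with 1 mmol EGTA in PBS for 30 min, seeded at 2 × 10^4 cells/well on poly-L-lysine. After 24 h, switched to medium with 1% fetal calf serum, 2% horse serum, NGF 2 ng/mL plus compound at 10, 30 or 100 µmol (DMSO stocks 50 mmol). Fixed after 48 h with 2% glutaraldehyde, 37 °C, 1 h.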

For assay [2], the system named is PC-12. The assay is described as follows: Induction of neurite growth in rat PC12D cells at 10 umol after 48 hrs. The format is functional, cell-based. The method in brief: (§2)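 No NGF was added. PC12D cells were detached with EGTA/PBS and plated on poly-L-lysine. After 24 h they went into medium with 1% fetal calf serum and 2% horse serum plus compound (DMSO stocks 50 mmol). Cells were fixed after 48 h in 2% glutaraldehyde. The percentage with processes ≥ cell-body diameter was scored by phase-contrast microscopy: 3 fields/well, 6 wells/sample.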

Assay [3] concerns PC-12. The assay is described as follows: Induction of neurite growth in rat PC12D cells at 30 umol after 48 hrs. The format is functional, cell-based. The essentials: as §2
Assay [4] has as its system PC-12. The assay is described as follows: Induction of neurite growth in rat PC12D cells at 100 umol after 48 hrs. In kind it is functional, cell-based. The method in brief:
as §2

Assay [5] deals with PC-12. As to the kind of experiment: Increase of nerve growth factor-stimulated neurite growth in rat PC12D cells at 100 umol after 48 hrs. The format is functional. The essentials: as §1

As for `CC(=O)O[C@@H]1[C@@H](O)[C@H](C)O[C@@H](OC[C@H]2O[C@@H](Oc3cc4oc(-c5ccc(O)cc5)cc(=O)c4c(O)c3O)[C@H](O)[C@@H](O)[C@@H]2O)[C@@H]1OC(C)=O`, the outcome in assay [1] was inactive.
Regarding `C=CCc1ccc(O[C@@H]2O[C@H](CO)[C@@H](O)[C@H](O)[C@H]2O)c(OC)c1`, the result in assay [1] was inactive.
For the compound `CC(=O)O[C@@H]1[C@@H](O)[C@H](C)O[C@@H](OC[C@H]2O[C@@H](Oc3cc(O)c4c(=O)cc(-c5ccc(O)cc5)oc4c3)[C@H](O)[C@@H](O)[C@@H]2O)[C@@H]1O`, the outcome in assay [2], in assay [3] and in assay [4] was inactive. Moreover, the Activity in assay [5] is 16.1%.
In the case of `CC(=O)O[C@@H]1[C@@H](O)[C@H](C)O[C@@H](OC[C@H]2O[C@@H](Oc3cc(O)c4c(=O)cc(-c5ccc(O)cc5)oc4c3)[C@H](O)[C@@H](O)[C@@H]2O)[C@@H]1OC(C)=O`, the result in assay [2], in assay [3] and in assay [4] was inactive. Besides, in assay [5], the Activity is 14.9%.
